# Screening results deposited in PubChem BioAssay by several laboratories.
# This is a sample that favours compounds with a hit; in the whole collection about 4.1% have one here.
# hERG rescue = hERG (human) protection from proarrhythmic block | Q12809 | activation (rescue from dofetilide block), less the hit threshold, % at 10 µM | CHO-hERG, FluxOR thallium flux, dofetilide IC70 present | 310,000 compounds, 0.51% hits | AID 1511;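 active = activation above the mean of controls blocked by dofetilide plus 5 SD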;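 also: thallium influx through hERG after potassium depolarization seen as dye fluorescence rise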
# KCNQ1 act = potentiates or activates the human KCNQ1 potassium channel | P51787 | CHO-K1 KCNQ1, thallium flux FluxOR fluorescence; hits give high values | B-score at 10 µM | 310,000 compounds, 0.35% hits;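 active = fluorescence ratio B-score, a plate-corrected score, at least three library SD, with initial intensity B-score within 5 SD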
# Target sequence (P51787 whole entry, looked up): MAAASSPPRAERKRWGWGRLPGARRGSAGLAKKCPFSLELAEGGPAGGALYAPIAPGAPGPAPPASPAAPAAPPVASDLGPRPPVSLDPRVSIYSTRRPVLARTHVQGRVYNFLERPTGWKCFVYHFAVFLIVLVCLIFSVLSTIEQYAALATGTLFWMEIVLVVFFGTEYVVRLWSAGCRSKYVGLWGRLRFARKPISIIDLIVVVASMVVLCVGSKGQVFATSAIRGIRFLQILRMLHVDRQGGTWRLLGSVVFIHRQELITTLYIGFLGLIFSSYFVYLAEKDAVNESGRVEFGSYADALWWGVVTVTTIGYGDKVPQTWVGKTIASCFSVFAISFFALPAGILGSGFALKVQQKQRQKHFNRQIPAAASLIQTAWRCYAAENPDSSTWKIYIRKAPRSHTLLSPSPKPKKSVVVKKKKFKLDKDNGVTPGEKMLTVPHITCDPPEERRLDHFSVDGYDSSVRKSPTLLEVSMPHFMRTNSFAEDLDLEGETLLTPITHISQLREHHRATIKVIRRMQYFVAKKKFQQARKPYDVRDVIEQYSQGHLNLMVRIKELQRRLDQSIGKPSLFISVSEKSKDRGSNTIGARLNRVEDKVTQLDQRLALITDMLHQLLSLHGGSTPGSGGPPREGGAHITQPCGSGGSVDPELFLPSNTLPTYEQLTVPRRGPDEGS
#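 Doses: Single concentration per compound, DMSO matched to controls | Test system: KCNQ1-transfected CHO-K1 cells | Timing: 90 min dye loading and 20 min compound exposure, both at room temperature | Measured by: Kinetic FluxOR thallium fluorescence, 10-s 1-Hz baseline, 110-s post-stimulus read | Medium: Assay buffer with matched DMSO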
# KCNK9 inh = human KCNK9 channel inhibition; Q9NPC2; B-score at 10 µM; 310,000 compounds, 1.2% hits; HEK293 KCNK9, FluxOR thallium flux fluorescence; hits give low values; AID 488922;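 active = ratio B-score over 3 SD below the library mean, with starting fluorescence within 5 SD of its mean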;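 also: negative B-score means less thallium flux so channel inhibition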
# KCNQ1 block = blocks the human KCNQ1 potassium channel; P51787; CHO-K1 KCNQ1, FluxOR thallium flux fluorescence; hits give high values; B-score at 10 µM; 310,000 compounds, 1.3% hits;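 active = compounds whose thallium flux B-score, printed positive for inhibition, exceeds three library SD while starting fluorescence stays within three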;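 also: channel opened by potassium depolarization with thallium stimulus after 20 min compound exposure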
# KCNK3 inh = human KCNK3 channel inhibition, primary screen | O14649 | CHO-KCNK3 thallium flux, FluxOR fluorescence; hits give low values | B-score at 10 µM | 340,000 compounds, 0.84% hits | AID 602410;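 active = B-score under library mean minus 4 SD, starting fluorescence ratio at most library mean plus 5 SD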;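 also: more negative B-score means stronger inhibition of thallium flux through KCNK3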
# Cl transport mod = modulates chloride dependent transport by human KCC2; Q9H2X9; KCC2 cells, thallium flux FluoZin-2 fluorescence; B-score of Tl+ flux slope (higher = more flux/activation; lower = inhibition) at 10 µM; 190,000 compounds, 2.2% hits; AID 1456;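 active = thallium flux slope and its plate-corrected score both differing from the plate sample mean at a set confidence after two filtering rounds, in either direction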;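 also: slope of fluorescence scaled to starting intensity during 10 to 20 s after thallium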
# KCNK9 inh conf = human KCNK9 inhibitor confirmation | shares compounds with KCNK9 inh | HEK293 KCNK9 cells, FluxOR thallium flux fluorescence | inhibition, % at 10 µM | 4,900 compounds, 43% hits | AID 492992;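 active = thallium signal inhibited by more than 5 SD of the compound-free buffer control wells, on both duplicate plates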;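 also: 0% = assay buffer control wells without compound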
# Kir2-1 spec = mouse Kir2.1 off-target activity of KCNK9 modulators; shares compounds with KCNK9 inh; Kir2.1 cells, FluxOR thallium flux fluorescence; inhibition, % at 10 µM; 4,900 compounds, 4% hits; AID 492993;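 active = thallium signal drop more than 5 SD beyond the mean of the no-compound control wells, seen in both duplicate plates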;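 also: signal is fluorescence rise after thallium addition divided by baseline fluorescence; plate controls were assay buffer only for no effect and full block by chlorpromazine control for full effect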
# KCNK9 uninduced = second counter-screen for KCNK9 modulators: effect in non-induced cells. 4,900 compounds, 40% hits. shares compounds with KCNK9 inh. inhibition, % at 10 µM. non-induced KCNK9-HEK293, FluxOR thallium flux;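 active = thallium signal drop beyond 5 SD of the untreated control mean, on both duplicate plates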;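 also: plate controls were buffer only IC0 wells for no effect and SID17386958 at its maximal inhibitory level for full effect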
# * marks the source's active call; other numbers are inactive results; i = inactive; / = no result shown.
SMILES,hERG rescue,KCNQ1 act,KCNK9 inh,KCNQ1 block,KCNK3 inh,Cl transport mod,KCNK9 inh conf,Kir2-1 spec,KCNK9 uninduced
Cc1cc2ccccn2c1C(=O)c1ccc(Cl)cc1,-7,i,i,i,i,-0.32,/,/,/
Cc1ccc(-n2c(C)nc3c(cnn3-c3ccc(F)cc3)c2=O)cc1C,-3,i,i,i,i,/,/,/,/
CCC1Nc2ncnc(N3CCCCC3)c2N(Cc2ccc(Br)cc2)C1=O (centres undefined),-16,i,-11*,i,i,/,58%*,i,30%*
COc1ccc(C2SCC(=O)N2c2nnc(C34CC5CC(CC(C5)C3)C4)s2)cc1 (centres undefined),-6,i,i,i,i,-0.089,/,/,/
COc1ccc(OC)c(S(=O)(=O)NCC(c2cccs2)N2CCc3ccccc3C2)c1 (centres undefined),-8,i,-9.1*,i,i,/,i,i,i
CC(C)C(NC(=O)c1cccc(S(=O)(=O)N2CCOCC2)c1)C(=O)NCc1ccc(Cl)cc1 (centres undefined),/,/,/,/,i,/,/,/,/
CCN(CC)c1ccc(/C=C/C(=O)C2C(=O)C=C(C)OC2=O)cc1 (centres undefined),-23,i,-9.5*,i,i,i,86%*,101%*,85%*
CC(=O)Nc1ccc(N2CCc3c(C)c(C#N)c4nc5ccccc5n4c32)cc1,-5,i,i,i,/,0.48,/,/,/
CN(CC(O)COc1ccc(OCC(O)CN(C)C2CCCCC2)cc1)C1CCCCC1 (centres undefined),-1,i,i,i,i,/,/,/,/
O=c1[nH]c(=O)c2[nH]c(=S)[nH]c2[nH]1,/,/,/,/,i,/,/,/,/
Cc1ccc(C)c(N2CCN(C3CCCCC3NS(=O)(=O)c3ccccc3)CC2)c1 (centres undefined),-7,i,-16*,8*,-12*,/,52%*,i,31%*
Cc1noc(C)c1CSCC(=O)N(C)CC(=O)Nc1ccc(Cl)c(C(F)(F)F)c1,-15,i,-10*,i,i,/,52%*,i,24%*
C=Cc1ccc(Cn2nc(-c3ccc(C)cc3)ccc2=O)cc1,-5,i,i,i,i,/,i,i,i
CCOc1ccc2nc(SCC(=O)NCc3ccc(OC)c(OC)c3)[nH]c2c1,-14,i,i,i,i,-0.89,/,/,/
C[n+]1c2n(c3ccccc31)N=C(c1cc(C(C)(C)C)c(O)c(C(C)(C)C)c1)CS2,-38,i,-19*,7*,-13*,-3.4,76%*,46%*,32%*
CCC(=O)Nc1cccc(C2=NN(c3ccccc3)C(c3ccc(OC)cc3)C2)c1 (centres undefined),-5,i,-13*,i,i,/,52%*,i,40%*
Cc1nn2c(N3CCCC3)cc(C(C)C)nc2c1-c1ccccc1,-12,i,-8.3*,i,i,0.65,58%*,i,45%*
CC(=O)c1cnn(-c2nc3c(C)cccc3s2)c1C,-8,i,i,i,i,-0.11,i,i,i
O=C(NS(=O)(=O)Oc1ccccc1F)OC[C@@H]1CCCN2CCCCC12 (some centres undefined),-6,i,i,i,i,/,/,/,/
O=C1CCC(C(=O)N2CCCO2)CN1Cc1cccc(C(F)(F)F)c1 (centres undefined),-5,i,i,i,i,/,/,/,/
COc1ccc(CN(C2CC2)S(=O)(=O)c2ccccc2Br)cc1,/,/,/,/,i,/,/,/,/
COc1ccc(C(=O)NC(=S)NC(C)c2ccccc2)cc1 (centres undefined),-12,i,i,i,i,/,/,/,/
Cc1cc(N/N=C/c2ccc(Cl)cc2Cl)nc(NCc2ccccc2)n1,-12,i,i,i,i,-1.6,i,i,i
COc1cccc(Nc2nc(-c3sc(NC(=O)c4ccco4)nc3C)cs2)c1,-26,i,-11*,i,i,0.93,50%*,i,i
Oc1ccc(Br)cc1CNc1cccc2cccnc12,-11,i,-13*,i,i,/,52%*,i,40%*
SMILES,hERG rescue,KCNQ1 act,KCNK9 inh,KCNQ1 block,KCNK3 inh,Cl transport mod,KCNK9 inh conf,Kir2-1 spec,KCNK9 uninduced
Fc1ccc(NC(=S)N2CCN(c3ncccn3)CC2)cc1,-4,i,i,i,i,0.025,/,/,/
COc1cc(COc2ccc3c(C)c(Cc4ccccc4)c(=O)oc3c2)cc(OC)c1OC,-13,i,i,i,i,/,i,i,i
C#CCn1c(S(=O)(=O)Cc2ccc(OC)cc2)nc(-c2ccccc2)c1-c1ccccc1,-2,i,-18*,i,-9.4*,-1.9,62%*,i,26%*
CCOC(=O)C1CCCC12Nc1cccc3cccc(c13)N2 (centres undefined),/,/,/,/,i,/,/,/,/
Cc1ncnc(N)c1CCCNc1ccccc1,/,/,/,/,i,/,/,/,/
COCCNCC(O)CON=C1c2ccccc2-c2ccccc21 (centres undefined),-27,i,i,i,i,0.63,/,/,/
Cc1ccc(NC(=O)CN(C)Cc2cccs2)cc1Cl,-13,i,-16*,i,i,/,68%*,i,32%*
O=C(CN1CCN(C(=O)c2cncn2-c2ccccc2)CC1)Nc1ccccc1Cl,/,/,/,/,i,/,/,/,/
Cc1ccc(Cn2ccc(NC(=O)c3cc(CC(C)C)on3)n2)cc1,-11,i,i,i,i,-1.1,i,i,i
COc1ccc(-c2ocnc2C(=O)NCc2nn(-c3ccccc3)nc2C)cc1,-12,i,i,i,i,/,i,i,i
COc1ccc(C(=O)C2CCCN(C(=O)c3ccc4cc[nH]c4c3)C2)c(C)c1 (centres undefined),-21,i,i,i,i,-1.1,i,i,i
C=CCN(c1ccccc1)S(=O)(=O)c1ccc2c(c1)NC(=O)C(C)S2 (centres undefined),-2,i,i,i,i,/,/,/,/
COc1ccc(CNCC(O)(c2ccc(Cl)cc2)c2ccc(Cl)cc2)cc1OC,-19,i,i,i,i,/,/,/,/
Cc1cc(C(=O)COC(=O)c2ccco2)c(C)n1Cc1ccco1,-11,i,i,i,i,-2.4,/,/,/
